Measured values taken from ChEMBL document CHEMBL5113498, “A fragment-based drug discovery strategy applied to the identification of NDM-1 β-lactamase inhibitors” (Eur J Med Chem, 2022).

What was measured:
Bacteria [1] = assay: Inhibition of […] (unknown origin) using imipenem as substrate at 50 uM by spectrophotometric assay relative to control
Procedure, shortened: (§1)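 Reporter-substrate spectrophotometric assay in 50 mM HEPES pH 7.5. Imipenem 150 μM (final) hydrolysis followed as absorbance change at 300 nm, with and without 50 μM compound. Compounds dissolved in DMSO (100 mM stock) and diluted in reaction buffer. % inhibition = 100 − 100×(vi/v0). 5 mM EDTA served as inhibition control.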

[2] = Inhibition of […] (unknown origin) using imipenem as substrate by spectrophotometric assay relative to control; design: species or system Bacteria
Procedure, shortened: (§2)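 Ki from a competitive model. Initial rates of hydrolysis of 150 μM imipenem (reporter substrate) measured spectrophotometrically in 50 mM HEPES pH 7.5 at varying inhibitor concentrations. v0/vi plotted against [I], and Ki = KM/[(KM+[S])·slope]. Assays run in triplicate.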

Bacteria [3] = assay: Inhibition of IMP-1 (unknown origin) using imipenem as substrate at 50 uM by spectrophotometric assay relative to control; procedure, shortened: as §1
Bacteria [4] = assay: Inhibition of VIM-2 (unknown origin) using imipenem as substrate at 50 uM by spectrophotometric assay relative to control; procedure, shortened: as §1
Klebsiella pneumoniae [5] = assay: Synergistic antibacterial activity against Klebsiella pneumoniae SI-518 assessed as meropenem MIC at 32 ug/ml after 24 hrs by two-fold serial dilution method; type: functional; details: dose 32 µg/ml
Procedure, shortened: (§3)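 Meropenem MICs against NDM-1-producing clinical isolates, with or without inhibitor fixed at 32 μg/mL, by two-fold serial dilution in Mueller-Hinton broth. Inoculum 5×10^4 CFU/well, CLSI method. Inhibitor added before the antibiotic. Plates incubated 24 h at 35 °C and read visually. Done in triplicate.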

Escherichia coli [6] = assay: Synergistic antibacterial activity against Escherichia coli SI-004M assessed as meropenem MIC at 32 ug/ml after 24 hrs by two-fold serial dilution method; type: functional; details: dose 32 µg/ml; procedure, shortened: as §3
[7] = Inhibition of IMP-1 (unknown origin) using imipenem as substrate by spectrophotometric assay relative to control; design: species or system Bacteria; procedure, shortened: as §2
Klebsiella pneumoniae [8] = assay: Synergistic antibacterial activity against Klebsiella pneumoniae SI-518 assessed as fold reduction in meropenem MIC at 32 ug/ml after 24 hrs by two-fold serial dilution method; type: functional; details: dose 32 µg/ml; procedure, shortened: as §3
Escherichia coli [9] = assay: Synergistic antibacterial activity against Escherichia coli SI-004M assessed as fold reduction in meropenem MIC at 32 ug/ml after 24 hrs by two-fold serial dilution method; type: functional; details: dose 32 µg/ml; procedure, shortened: as §3
Klebsiella pneumoniae [10] = assay: Antibacterial activity against Klebsiella pneumoniae SI-518 assessed as reduction in microbial growth after 24 hrs by two-fold serial dilution method; type: functional
Procedure, shortened: (§4)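 NDM-1-producing clinical isolate; meropenem MIC measured without inhibitor and with a fixed 32 μg/mL inhibitor (in each well and in the diluent) over two-fold serial dilutions. Mueller-Hinton broth, 5×10^4 CFU/well inoculum, per CLSI. Incubated 35 °C for 24 h and read visually. Triplicate. Compounds from a DMSO stock diluted in medium.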

Escherichia coli [11] = assay: Antibacterial activity against Escherichia coli SI-004M assessed as reduction in microbial growth after 24 hrs by two-fold serial dilution method; type: functional; procedure, shortened: as §4

SMILES	inhibition (Bacteria [1]) [%]	Ki [2] [µM]	inhibition (Bacteria [3]) [%]	inhibition (Bacteria [4]) [%]	other results
O=C(/C=C/c1ccc(N2CCCCC2)cc1)c1ccccc1O	35				
O=C1/C(=C/c2ccc(N3CCCCC3)cc2)Oc2cc(O)cc(O)c21	74	4.8	< 20	< 20	
Oc1cccc2ccc(CCc3ccccc3)nc12	85		76	28	
O=C(/C=C/c1ccc(N2CCOCC2)cc1)c1ccccc1O	24				
O=C1/C(=C/c2ccc(O)c(O)c2)Cc2cc(O)cc(O)c21	77	4.1	23	< 20	
Oc1cccc2ccc(CCc3ccc4c(c3)OCO4)nc12	90	1.1	71	38	MIC (Klebsiella pneumoniae [5]): 64 µg/mL; MIC (Escherichia coli [6]): 64 µg/mL
O=C(/C=C/c1ccc2c(c1)OCO2)c1ccccc1O	< 20				
Oc1cccc2ccc(/C=C/c3ccccc3)nc12	95	2.2	84	37	Ki [7]: 4.7 µM; MIC (Klebsiella pneumoniae [5]): 0.25 µg/mL; MIC (Escherichia coli [6]): 1 µg/mL; fold change (FC) (Klebsiella pneumoniae [8]): 256; fold change (FC) (Escherichia coli [9]): 64
CCCCOc1ccc(/C=C2\Oc3cc(O)cc(O)c3C2=O)c(O)c1	46				
C[C@@H](O)[C@H]1C(=O)N2C(C(=O)O)=C(S[C@@H]3CN[C@H](C(=O)N(C)C)C3)[C@H](C)[C@H]12 [MEROPENEM]					MIC (Klebsiella pneumoniae [10]): 64 µg/mL; MIC (Escherichia coli [11]): 64 µg/mL
Oc1cccc2ccc(/C=C/c3ccc4c(c3)OCO4)nc12	93		79	26	
